We go through 10 compounds from ChEMBL document CHEMBL1833812, “Synthesis, biological evaluation, and automated docking of constrained analogues of the opioid peptide H-Dmt-D-Ala-Phe-Gly-NH₂ using the 4- or 5-methyl substituted 4-amino-1,2,4,5-tetrahydro-2-benzazepin-3-one scaffold” (J Med Chem, 2011).

Experiment [1] deals with Delta-type opioid receptor (Rattus norvegicus, UniProt P33533). Put plainly: Displacement of [3H]Ile-deltorphin-2 from rat brain delta-type opioid receptor by liquid scintillation counting. In short, it runs like this: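 Wistar male rat (250–300 g) brain membranes, 0.2–0.4 mg protein/tube, 2 nM [3H]Ile5,6-deltorphin-2 plus 0.25 mg BSA/tube, competitor 10^-11–10^-5 M, 50 mM Tris-HCl pH 7.4, 45 min at 35 °C. GF/B filtration, ice-cold Tris washes, scintillation counting. Nonspecific binding with 10 μM naloxone; duplicates, one/two-site competition fit for Ki.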

Another experiment is filed under the species Rattus norvegicus. In words: Selectivity ratio of Ki of rat brain delta-type opioid receptor to Ki of rat brain Mu-type opioid receptor.
The target of experiment [2] is T1, Mu-type opioid receptor (Rattus norvegicus, UniProt P33535). Put plainly: Displacement of [3H]DAMGO from rat brain Mu-type opioid receptor by liquid scintillation counting. Put shortly:
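Wistar male rat (250–300 g) brain membrane homogenate, 0.2–0.4 mg protein/tube, with 0.5 nM [3H]DAMGO and competitor 10^-11–10^-5 M in 50 mM Tris-HCl pH 7.4, 1 h at 25 °C. Stopped by GF/C filtration, ice-cold Tris washes, scintillation counted. Nonspecific binding with 10 μM naloxone; duplicate runs, one/two-site competition fit for Ki.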

Experiment [3] concerns the target Mu-type opioid receptor (Rattus norvegicus) (UniProt P33535). In words: Agonist activity at rat brain Mu-type opioid receptor assessed as [35S]GTPgammaS binding by liquid scintillation counting relative to control. Format: functional. In short, it runs like this:
(§1)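 Rat brain membranes (15 μg protein/tube) with 0.05 nM [35S]GTPγS and opioids 10^-10–10^-5 M, plus 30 μM GDP, 100 mM NaCl, 3 mM MgCl2, 1 mM EGTA in 50 mM Tris-HCl pH 7.4, 60 min at 30 °C. Started by protein, stopped with ice-cold buffer and GF/B filtration, scintillation counted. Nonspecific binding with 10 μM unlabeled GTPγS; stimulation as % of specific binding over basal (no opioid).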

The target in experiment [4] is T1, Mu-type opioid receptor. In words: Agonist activity at rat brain mu-opioid receptor assessed as [35S]GTPgammaS binding by liquid scintillation counting. It is filed as functional. Put shortly: as §1
In experiment [5] the target is Mu-type opioid receptor (Homo sapiens, UniProt P35372). In words: Agonist activity at Mu-type opioid receptor. It is filed as functional.
The target in experiment [6] is Mu-type opioid receptor (Cavia porcellus, UniProt P97266). In words: Agonist activity at guinea pig ileum Mu-type opioid receptor. It is filed as functional, tissue-based.
Experiment [7] deals with Delta-type opioid receptor (Homo sapiens, UniProt P41143). In words: Agonist activity at delta-type opioid receptor. It is filed as functional.
Delta-type opioid receptor (Homo sapiens, UniProt P41143), sequence (P41143 whole entry): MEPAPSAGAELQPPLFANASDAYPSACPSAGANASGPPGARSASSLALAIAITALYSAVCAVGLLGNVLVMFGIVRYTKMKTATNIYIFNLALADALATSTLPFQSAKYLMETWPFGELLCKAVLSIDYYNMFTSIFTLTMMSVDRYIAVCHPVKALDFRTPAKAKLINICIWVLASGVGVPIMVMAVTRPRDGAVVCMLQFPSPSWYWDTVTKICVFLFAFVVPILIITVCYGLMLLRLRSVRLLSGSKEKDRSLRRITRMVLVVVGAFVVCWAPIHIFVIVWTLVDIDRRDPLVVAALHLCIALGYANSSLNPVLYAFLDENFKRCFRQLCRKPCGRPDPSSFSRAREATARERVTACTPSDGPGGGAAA

Delta-type opioid receptor (Rattus norvegicus, UniProt P33533), sequence (P33533 whole entry): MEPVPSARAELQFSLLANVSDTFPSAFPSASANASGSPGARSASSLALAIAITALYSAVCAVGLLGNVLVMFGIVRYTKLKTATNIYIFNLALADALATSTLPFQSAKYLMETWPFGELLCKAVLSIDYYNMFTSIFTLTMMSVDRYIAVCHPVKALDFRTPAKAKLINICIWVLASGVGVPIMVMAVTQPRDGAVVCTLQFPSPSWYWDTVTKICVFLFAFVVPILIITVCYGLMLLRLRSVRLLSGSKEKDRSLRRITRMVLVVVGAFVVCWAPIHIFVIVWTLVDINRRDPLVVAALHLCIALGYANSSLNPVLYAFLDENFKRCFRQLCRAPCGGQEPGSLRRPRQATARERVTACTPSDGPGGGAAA
Mu-type opioid receptor (Rattus norvegicus), sequence (P33535 whole entry): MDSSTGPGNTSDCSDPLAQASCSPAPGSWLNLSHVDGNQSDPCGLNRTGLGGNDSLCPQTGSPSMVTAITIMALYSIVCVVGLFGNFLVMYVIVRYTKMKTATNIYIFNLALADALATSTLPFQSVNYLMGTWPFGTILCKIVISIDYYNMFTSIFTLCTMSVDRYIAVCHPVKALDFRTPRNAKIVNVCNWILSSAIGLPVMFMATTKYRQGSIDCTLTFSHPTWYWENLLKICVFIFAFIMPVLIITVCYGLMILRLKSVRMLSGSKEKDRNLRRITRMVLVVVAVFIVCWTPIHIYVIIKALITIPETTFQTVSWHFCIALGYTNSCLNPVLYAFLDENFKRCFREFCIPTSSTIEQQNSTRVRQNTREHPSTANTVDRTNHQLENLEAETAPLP
T1 sequence (P33535 whole entry): as above
Mu-type opioid receptor (Homo sapiens, UniProt P35372), sequence (P35372 whole entry): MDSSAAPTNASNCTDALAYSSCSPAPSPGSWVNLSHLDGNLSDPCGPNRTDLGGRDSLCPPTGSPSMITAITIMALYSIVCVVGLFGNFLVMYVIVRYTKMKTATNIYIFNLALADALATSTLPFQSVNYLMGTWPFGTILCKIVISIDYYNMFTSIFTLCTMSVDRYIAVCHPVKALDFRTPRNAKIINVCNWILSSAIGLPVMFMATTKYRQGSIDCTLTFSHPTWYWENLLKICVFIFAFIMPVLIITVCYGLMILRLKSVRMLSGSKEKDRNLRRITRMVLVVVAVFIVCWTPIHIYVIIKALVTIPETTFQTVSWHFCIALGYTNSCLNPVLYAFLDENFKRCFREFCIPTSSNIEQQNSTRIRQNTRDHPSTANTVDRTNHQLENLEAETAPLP
Mu-type opioid receptor (Cavia porcellus, UniProt P97266), sequence (P97266 whole entry): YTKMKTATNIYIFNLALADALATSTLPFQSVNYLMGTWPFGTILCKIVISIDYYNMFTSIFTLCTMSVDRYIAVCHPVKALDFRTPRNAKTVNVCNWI

`Cc1cc(O)cc(C)c1C[C@H](N)C(=O)N[C@H](C)C(=O)N[C@H]1Cc2ccccc2CN(CC(N)=O)C1=O`: the Ki is 2.4 nM in experiment [1] and 0.047 nM at Mu-type opioid receptor [2]. Further, the Ratio Ki in the experiment filed under Rattus norvegicus worked out at 51. Also, the Emax in experiment [3] is 161%. At Mu-type opioid receptor [4], the EC50 turned out to be 18 nM.

`Cc1cc(O)cc(C)c1C[C@H](N)C(=O)N[C@H](C)C(=O)N[C@@H]1C(=O)N(CC(N)=O)Cc2ccccc2[C@@H]1C`: the figures for the Ki (in experiment [1]; at Mu-type opioid receptor [2]) were 1.7 nM and 0.025 nM, respectively. Moreover, in the experiment filed under Rattus norvegicus, the Ratio Ki came out at 68. Also, the Emax in experiment [3] is 191%. Also, the EC50 at Mu-type opioid receptor [4] came out at 36 nM.

Consider `Cc1cc(O)cc(C)c1C[C@H](N)C(=O)N[C@H](C)C(=O)N[C@H]1C(=O)N(CC(N)=O)Cc2ccccc2[C@@H]1C`, for which the values for the Ki (in experiment [1]; at Mu-type opioid receptor [2]) were 24 nM and 0.025 nM, respectively. Besides, the Ratio Ki in the experiment listed under Rattus norvegicus was found to be 960. Further, the Emax in experiment [3] worked out at 149%. In addition, the EC50 on Mu-type opioid receptor [4] is 9.3 nM.

Regarding `Cc1cc(O)cc(C)c1C[C@H](N)C(=O)N[C@H](C)C(=O)N[C@@]1(C)Cc2ccccc2CN(CC(N)=O)C1=O`, the figures for the Ki (in experiment [1]; on Mu-type opioid receptor [2]) were 859 nM and 4.6 nM, respectively. For the same compound, the Ratio Ki in the experiment filed under Rattus norvegicus is 187. In experiment [3], the Emax was determined as 159%. Further, at Mu-type opioid receptor [4], the EC50 stood at 941 nM.

Take `Cc1cc(O)cc(C)c1C[C@H](N)C(=O)N[C@H](C)C(=O)N[C@H]1C(=O)N(CC(N)=O)Cc2ccccc2[C@H]1C`: the Ki worked out at 490 nM in experiment [1] and 0.4 nM at Mu-type opioid receptor [2]. The Ratio Ki in the experiment filed under Rattus norvegicus was 1220. In addition, in experiment [3], the Emax was 167%. Besides, the EC50 at Mu-type opioid receptor [4] was determined as 184 nM.

`C[C@H](C(=O)NC1Cc2ccccc2CN(CC(N)=O)C1=O)N1Cc2cc(O)ccc2CC(N)C1=O` (some centres undefined): the IC50 on Mu-type opioid receptor [5] was determined as 20.8 nM; at Mu-type opioid receptor [6] it was 3.64 nM.

For `Cc1cc(O)cc(C)c1C[C@H](N)C(=O)N[C@H](C)C(=O)N[C@@H]1C(=O)N(CC(N)=O)Cc2ccccc2[C@H]1C`, the Ki in experiment [1] was 720 nM; at Mu-type opioid receptor [2], 14 nM. In addition, in the experiment listed under Rattus norvegicus, the Ratio Ki is 51. In addition, the Emax in experiment [3] is 130%. Moreover, the EC50 at Mu-type opioid receptor [4] came to 685 nM.

As for `Cc1cc(O)cc(C)c1C[C@H](N)C(=O)N[C@H](C)C(=O)N[C@@H]1Cc2ccccc2CN(CC(N)=O)C1=O`, the Ki in experiment [1] came to 337 nM; on Mu-type opioid receptor [2], 0.33 nM. Moreover, in the experiment filed under Rattus norvegicus, the Ratio Ki worked out at 1020. For the same compound, the Emax in experiment [3] stood at 178%. In addition, the EC50 on Mu-type opioid receptor [4] was 64.2 nM.

As to `Cc1cc(O)cc(C)c1C[C@H](N)C(=O)N[C@H](C)C(=O)N[C@]1(C)Cc2ccccc2CN(CC(N)=O)C1=O`, the Ki in experiment [1] was found to be 63 nM; at Mu-type opioid receptor [2], 0.3 nM. For the same compound, the Ratio Ki in the experiment listed under Rattus norvegicus was found to be 210. Besides, the Emax in experiment [3] was determined as 154%. The EC50 on Mu-type opioid receptor [4] was 288 nM.

For the compound `C[C@@H](NC(=O)[C@@H](N)Cc1ccc(O)cc1)C(=O)NC1Cc2ccccc2CN(CC(=O)N[C@@H](Cc2ccc(O)cc2)C(=O)N2CCC[C@H]2C(=O)N[C@@H](CO)C(N)=O)C1=O` (some centres undefined), the IC50 amounted to 17.4 nM in experiment [7] and 11 nM on Mu-type opioid receptor [5].
